Measured values: ChEMBL document CHEMBL4819012, “Discovery of novel 2-aryl-3-sulfonamido-pyridines (HoAns) as microtubule polymerization inhibitors with potent antitumor activities” (Eur J Med Chem, 2021)
Values belong to the compound of their own block, whether it stands above or below them. The source made the active and inactive calls. The calls are words filed in the database; no cut-off is given here.

Columns and labels:
[1] = test system: MCF7; assay: Antiproliferative activity against human MCF7 cells assessed as cell viability at 10 uM measured after 72 hrs by MTS method; type: functional; details: read-out: Activity
In short: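 Single-concentration screen at 10 µM for 72 h. Log-phase cells plated at 5×10^3–6×10^3 per well for 24 h before dosing, five replicate wells. Viability measured by MTS: 10% MTS in fresh medium, 30 min or more at 37 °C in dark, absorbance 490 nm.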

[2] = Antiproliferative activity against human HCCLM3 cells assessed as cell viability measured after 72 hrs by MTS method; type: functional, cell-based; details: HCCLM3, 72 h
In short: (§1)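 Log-phase cells plated at 5×10^3–6×10^3 per well for 24 h, then given graded compound concentrations in fresh medium for 72 h, five replicate wells. Medium replaced with medium containing 10% MTS, 30 min or more at 37 °C in dark; OD 490 nm read. IC50 by nonlinear regression; mean ± SD of at least three experiments.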

[3] = test system: PANC-1; assay: Antiproliferative activity against human PANC-1 cells assessed as cell viability measured after 72 hrs by MTS method; type: functional, cell-based; details: PANC-1, 72 h; in short: as §1
[4] = test system: RKO; assay: Antiproliferative activity against human RKO cells assessed as cell viability measured after 72 hrs by MTS method; type: functional, cell-based; in short: as §1
[5] = test system: BT-474; assay: Antiproliferative activity against human BT-474 cells assessed as cell viability measured after 72 hrs by MTS method; type: functional, cell-based; details: BT-474, 72 h; in short: as §1
[6] = test system: A549; assay: Antiproliferative activity against human A549 cells assessed as cell viability measured after 72 hrs by MTS method; type: functional, cell-based; details: A549, 72 h; in short: as §1
[7] = test system: SW480; assay: Antiproliferative activity against human SW480 cells assessed as cell viability measured after 72 hrs by MTS method; type: functional, cell-based; details: SW480, 72 h; in short: as §1
[8] = test system: SK-BR-3; assay: Antiproliferative activity against human SK-BR-3 cells assessed as cell viability measured after 72 hrs by MTS method; type: functional, cell-based; details: SK-BR-3, 72 h; in short: as §1
[9] = test system: SW-620; assay: Antiproliferative activity against human SW-620 cells assessed as cell viability measured after 72 hrs by MTS method; type: functional, cell-based; details: SW-620, 72 h; in short: as §1
[10] = test system: NCI-H460; assay: Antiproliferative activity against human NCI-H460 cells assessed as cell viability measured after 72 hrs by MTS method; type: functional, cell-based; details: NCI-H460, 72 h; in short: as §1
[11] = test system: PLC-PRF-5; assay: Antiproliferative activity against human PLC-PRF-5 cells assessed as cell viability measured after 72 hrs by MTS method; type: functional, cell-based; details: PLC-PRF-5, 72 h; in short: as §1
[12] = biological target: T1, Tubulin (Homo sapiens) (UniProt P68371+Q9H4B7+P0DPH7+P68366+Q13509+Q71U36+P04350+Q3ZCM7+P07437+P68363+Q9BQE3+Q6PEY2+Q13885+Q9BVA1+Q9BUF5); assay: Inhibition of tubulin polymerization in human RKO cells assessed as morphology changed to fusiform at 1 uM measured 24 hrs by DAPI staining based immunoflourescence assay; type: cell-based; details: in the assay text read “changed to round from fusiform” for “changed to fusiform”
In short: (§2)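 RKO cells on coverslips (2.5×10^5 per well) incubated overnight, then treated for 24 h at 0.5 or 1 μM, DMSO, or 1 μM comparators. Fixed in cold methanol 10 min, permeabilized with 0.25% Triton X-100, blocked in 1% BSA at 4 °C overnight. Stained with anti-β-tubulin (1:100, 2 h RT) and Alexa Fluor 594 secondary (1:500, 1 h), nuclei with DAPI; imaged by fluorescence microscopy.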

[13] = biological target: T1, Tubulin (Homo sapiens); assay: Inhibition of tubulin polymerization in human RKO cells assessed as fragmentation of microtubule at 1 uM measured 24 hrs by DAPI staining based immunoflourescence assay; type: cell-based; in short: as §2
[14] = organism: Sus scrofa; assay: Inhibition of pig tubulin polymerization at 10 uM measured every minute for 60 mins by microplate reader method
In short: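 Kit assay with porcine tubulin (>97% pure) at 4 mg/mL in PIPES 80 mM, MgCl2 2 mM, EGTA 0.5 mM, pH 6.9, with GTP. Compound at 10 μM final (from 100 μM working solution) preincubated 5 min at 37 °C in a prewarmed plate before cold tubulin mix is added. A340 read every minute for 60 min at 37 °C.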

Structure (SMILES): COc1ccc(S(=O)(=O)Nc2cccnc2-c2cccc(OC)c2)cc1
viability at 10 µM [1]: > 70%

Structure (SMILES): COc1ccc(S(=O)(=O)Nc2cccnc2-c2ccc3c(c2)OCO3)cc1
viability at 10 µM [1]: > 70%

IC50 [3]: > 10 µM
Structure (SMILES): N#Cc1ccc(-c2ncccc2NS(=O)(=O)c2ccc(C(F)(F)F)cc2)cc1F
IC50 [2]: > 10 µM | IC50 [4]: > 10 µM

Structure (SMILES): COc1ccc(-c2ncccc2NS(=O)(=O)c2ccc(OC)cc2)cc1
viability at 10 µM [1]: > 70%

Structure (SMILES): COc1ccc(S(=O)(=O)N(c2cccnc2-c2ccc3c(c2)OCO3)S(=O)(=O)c2ccc(OC)cc2)cc1
viability at 10 µM [1]: > 70%

IC50 [5]: > 10 µM | IC50 [3]: > 10 µM | IC50 [6]: > 10 µM | IC50 [7]: > 10 µM | IC50 [8]: > 10 µM | IC50 [9]: 7.89 µM | IC50 [10]: > 10 µM
Structure (SMILES): COc1ccc(S(=O)(=O)Nc2cccnc2-c2ccccc2)cc1
IC50 [2]: > 10 µM | IC50 [11]: > 10 µM | IC50 [4]: 4.32 µM

Structure (SMILES): COc1ccc(S(=O)(=O)Nc2cccnc2-c2cccc3c2oc2ccccc23)cc1
viability at 10 µM [1]: > 70%

IC50 [3]: > 10 µM
Structure (SMILES): N#Cc1ccc(-c2ncccc2NS(=O)(=O)c2ccccc2)cc1F
IC50 [2]: > 10 µM | IC50 [4]: > 10 µM

Structure (SMILES): COc1ccc(S(=O)(=O)Nc2cccnc2-c2cc(OC)cc(OC)c2)cc1
viability at 10 µM [1]: > 70%

IC50 [5]: > 10 µM | IC50 [3]: > 10 µM | IC50 [6]: > 10 µM | IC50 [7]: 9.21 µM | IC50 [8]: > 10 µM | IC50 [9]: 6.82 µM | IC50 [10]: > 10 µM
Structure (SMILES): COc1ccc(S(=O)(=O)Nc2cccnc2-c2ccc(C(F)(F)F)cc2)cc1
IC50 [2]: > 10 µM | IC50 [11]: > 10 µM | IC50 [4]: 4.05 µM

Structure (SMILES): COc1ccc(S(=O)(=O)Nc2cccnc2-c2ccc(OCc3ccccc3)cc2)cc1
viability at 10 µM [1]: > 70%

IC50 [3]: 10 µM
Structure (SMILES): N#Cc1ccc(-c2ncccc2NS(=O)(=O)c2ccc3ccccc3c2)cc1F
IC50 [2]: 8.87 µM | IC50 [4]: 2.92 µM

Structure (SMILES): COc1ccc(S(=O)(=O)Nc2cccnc2-c2cc(OC)ccc2OC)cc1
viability at 10 µM [1]: > 70%

Structure (SMILES): COc1ccc(S(=O)(=O)Nc2cccnc2-c2ccc(OC)cc2OC)cc1
viability at 10 µM [1]: > 70%

Structure (SMILES): COc1ccc(S(=O)(=O)Nc2cccnc2-c2ccnnc2)cc1
viability at 10 µM [1]: > 70%

Structure (SMILES): COc1ccc(S(=O)(=O)Nc2cccnc2-c2ccc(N)cc2)cc1
viability at 10 µM [1]: > 70%

IC50 [5]: > 10 µM | IC50 [3]: 7.19 µM | IC50 [6]: > 10 µM | IC50 [7]: 3.85 µM | IC50 [8]: 6.31 µM | IC50 [9]: 3.62 µM | IC50 [10]: > 10 µM
Structure (SMILES): COc1ccc(S(=O)(=O)Nc2cccnc2-c2ccc([N+](=O)[O-])cc2)cc1
IC50 [2]: 7.6 µM | IC50 [11]: 5.3 µM | IC50 [4]: 1.4 µM

IC50 [5]: 1.34 µM | IC50 [3]: 1.09 µM | IC50 [6]: 2.46 µM | IC50 [7]: 0.204 µM | IC50 [8]: 0.746 µM | IC50 [9]: 0.607 µM | IC50 [10]: 1.5 µM
Structure (SMILES): COc1ccc(S(=O)(=O)Nc2cccnc2-c2ccc(C#N)cc2)cc1
IC50 [2]: 0.747 µM | IC50 [11]: 0.816 µM | IC50 [4]: 0.259 µM

IC50 [3]: > 10 µM
Structure (SMILES): N#Cc1ccc(-c2ncccc2NS(=O)(=O)c2ccc(OC(F)(F)F)cc2)cc1F
IC50 [2]: > 10 µM | IC50 [4]: > 10 µM

Structure (SMILES): COc1ccc(S(=O)(=O)Nc2cccnc2-c2c(OC)cccc2OC)cc1
viability at 10 µM [1]: > 70%

Structure (SMILES): COc1ccc(S(=O)(=O)Nc2cccnc2-c2ccccc2OC)cc1
viability at 10 µM [1]: > 70%

Structure (SMILES): COc1ccc(S(=O)(=O)N(c2cccnc2-c2cc(OC)ccc2OC)S(=O)(=O)c2ccc(OC)cc2)cc1
viability at 10 µM [1]: > 70%

Structure (SMILES): COc1ccc(S(=O)(=O)Nc2cccnc2-c2cc(OC)c(OC)c(OC)c2)cc1
viability at 10 µM [1]: > 70%

IC50 [3]: > 10 µM
Structure (SMILES): COc1ccc(S(=O)(=O)Nc2cccnc2-c2ccc(C#N)c(F)c2)cc1OC
IC50 [2]: > 10 µM | IC50 [4]: > 10 µM

Structure (SMILES): COc1ccc(S(=O)(=O)Nc2cccnc2-c2ccc(OC)c(OC)c2)cc1
viability at 10 µM [1]: > 70%

IC50 [3]: > 10 µM
Structure (SMILES): N#Cc1ccc(-c2ncccc2NS(=O)(=O)c2ccc(Br)cc2)cc1F
IC50 [2]: > 10 µM | IC50 [4]: > 10 µM | viability at 10 µM [1]: > 70%

Structure (SMILES): COc1ccc(S(=O)(=O)Nc2cccnc2-c2cccc(OC)c2OC)cc1
viability at 10 µM [1]: > 70%

Structure (SMILES): COc1ccc(S(=O)(=O)Nc2cccnc2-c2cccnc2)cc1
viability at 10 µM [1]: > 70%

Structure (SMILES): COc1ccc(S(=O)(=O)N(c2cccnc2-c2ccc(OC)cc2OC)S(=O)(=O)c2ccc(OC)cc2)cc1
viability at 10 µM [1]: > 70%

Structure (SMILES): COc1ccc(S(=O)(=O)Nc2cccnc2-c2cccc([N+](=O)[O-])c2)cc1
viability at 10 µM [1]: > 70%

IC50 [3]: > 10 µM
Structure (SMILES): Cc1ccc(S(=O)(=O)Nc2cccnc2-c2ccc(C#N)c(F)c2)cc1
IC50 [2]: > 10 µM | IC50 [4]: 9.21 µM | viability at 10 µM [1]: > 70%

Structure (SMILES): C=CCc1ccc(O)c(-c2ccc(O)c(CC=C)c2)c1 [HONOKIOL]
viability at 10 µM [1]: > 70%

Structure (SMILES): COc1ccc(S(=O)(=O)Nc2cccnc2-c2ccccc2O)cc1
viability at 10 µM [1]: > 70%

IC50 [3]: > 10 µM
Structure (SMILES): N#Cc1ccc(-c2ncccc2NS(=O)(=O)c2ccc(Cl)cc2)cc1F
IC50 [2]: > 10 µM | IC50 [4]: > 10 µM | viability at 10 µM [1]: > 70%

Structure (SMILES): COc1ccc(S(=O)(=O)Nc2cccnc2-c2cccc(N)c2)cc1
viability at 10 µM [1]: > 70%

Structure (SMILES): COc1ccc(S(=O)(=O)Nc2cccnc2-c2ccc(O)cc2)cc1
viability at 10 µM [1]: > 70%

Structure (SMILES): COc1ccc(S(=O)(=O)N(c2cccnc2-c2cccc(OC)c2OC)S(=O)(=O)c2ccc(OC)cc2)cc1
viability at 10 µM [1]: > 70%

Structure (SMILES): COc1ccc(S(=O)(=O)Nc2cccnc2-c2cccc(C#N)c2)cc1
viability at 10 µM [1]: > 70%

Structure (SMILES): COc1ccc(S(=O)(=O)Nc2cccnc2-c2ccncc2)cc1
viability at 10 µM [1]: > 70%

inhibition [12]: inactive | inhibition [13]: inactive | inhibition [14]: inactive
Structure (SMILES): CC(=O)O[C@H]1C(=O)[C@@]2(C)[C@H]([C@H](OC(=O)c3ccccc3)[C@]3(O)C[C@H](OC(=O)[C@H](O)[C@@H](NC(=O)c4ccccc4)c4ccccc4)C(C)=C1C3(C)C)[C@]1(OC(C)=O)CO[C@@H]1C[C@@H]2O

Structure (SMILES): COc1ccc(S(=O)(=O)Nc2cccnc2-c2cccc(O)c2)cc1
viability at 10 µM [1]: > 70%
